Reference: ChEMBL document CHEMBL4350976, “Sequence modification of heptapeptide selected by phage display as homing device for HT-29 colon cancer cells to improve the anti-tumour activity of drug delivery systems” (Eur J Med Chem, 2019)
Where a SMILES comes first, the peptide text is derived from it. The star is where a group is joined. X1 = COc1cccc2c1C(=O)c1c(O)c3c(c(O)c1C2=O)C[C@@](O)(/C(C)=N/OCC(=O)*)C[C@@H]3O[C@H]1C[C@H](N)[C@H](O)[C@H](C)O1

Key:
[1] = Stability in serum free medium at 30 uM incubated for 3 hrs by LC/MS analysis
Procedure, shortened: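 Conjugates (30 μM) were incubated at 37 °C in serum-free medium. Samples were taken at 0 and 3 h, quenched with acetic acid, lyophilised, desalted on C18 spin columns and analysed by LC-MS.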

[2] = Stability in 2.5% fetal bovine serum containing medium assessed as drug decomposition measured as Dau=Aoa-LR-OH and H-RYVHLPYAT-NH2 metabolite formation with loss of sugar content at 30 uM measured after 24 hrs by LC/MS analysis; type: ADME, cell-free, Bos taurus; details: cattle
Procedure, shortened: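 Conjugates (30 μM) were incubated at 37 °C in medium containing 2.5% FBS. Samples were taken at 0, 3, 6 and 24 h, quenched with acetic acid, lyophilised, desalted on C18 spin columns and analysed by LC-MS. Cleavage products were identified by mass.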

HT-29 = experiment: Cytostatic activity against human HT-29 cells preincubated for 24 hrs under serum free condition followed by compound washout and further incubation for 48 hrs in presence of serum by MTT assay; type: functional, cell-based
Procedure, shortened: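 HT-29 cells were exposed to the compound for 24 h, washed, and kept a further 48 h. Viability was read by MTT. Absorbances were normalized to untreated controls and fitted by nonlinear regression to dose-response curves to give IC50.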

[3] = Drug uptake in human HT-29 cells at 100 uM incubated for 3 hrs by flow cytometry; type: ADME, cell-based; details: ht-29, 3 h
Procedure, shortened: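 HT-29 cells were exposed to 100 µM conjugate for 3 h. Flow cytometry recorded the percentage of Dau-positive cells and the mean fluorescence intensity, in duplicate.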

[4] = Retention time of the compound using 0.1% TFA in water and 0.1% TFA in acetonitrile-water (80:20 v/v) as eluents by RP-HPLC analysis; type: physicochemical
Procedure, shortened: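 Analytical RP-HPLC. Eluent A was 0.1% TFA in water and eluent B was 0.1% TFA in acetonitrile-water (80:20, v/v). Gradient: 0% B held to 5 min, then to 90% B at 50 min. Flow 1 mL/min, detection at 220 nm. The column was a Phenomenex Aeris Peptide XB-C18 (250×4.6 mm, 3.6 μm) or a Nucleosil C18 (5 μm, 100 Å, 250×4.6 mm), depending on the conjugate series.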

[5] = Drug uptake in human HT-29 cells at 50 uM after 90 mins by fluorescence based confocal microscopic analysis; type: ADME, cell-based; details: ht-29, 1.5 h
Procedure, shortened: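 HT-29 cells were incubated with 50 µM compound in RPMI for 90 min. Imaging was by confocal microscopy, with Dau detected at 550–600 nm emission.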

- Stability [2]: Unstable
- IC50 (HT-29): > 50 µM
- Drug uptake [3]: Not Active
- Retention time [4]: 31.2 to 31.3 min
- Drug uptake [5]: Not Active
SMILES: COc1cccc2c1C(=O)c1c(O)c3c(c(O)c1C2=O)C[C@@](O)(/C(C)=N/OCC(=O)N[C@@H](CC(C)C)C(=O)N[C@@H](CCCNC(=N)N)C(=O)N[C@@H](CCCNC(=N)N)C(=O)N[C@@H](Cc1ccc(O)cc1)C(=O)N[C@H](C(=O)N[C@@H](Cc1cnc[nH]1)C(=O)N[C@@H](CC(C)C)C(=O)N1CCC[C@H]1C(=O)N[C@@H](Cc1ccc(O)cc1)C(=O)N[C@@H](C)C(=O)N[C@H](C(N)=O)[C@@H](C)O)C(C)C)C[C@@H]3O[C@H]1C[C@H](N)[C@H](O)[C@H](C)O1 (X1-LRRYVHLPYAT-NH2)
- Stability [1]: Stable
